Changes are numbered by the printed parent chain.
What was measured:
Assay type in all cases: biochemical
[1] = system: sDTE (Sinorhizobium sp. D-tagatose 3-epimerase); assay: Michaelis-Menten non-linear regression; conditions: optimum pH 8.0 (Tris-HCl) and 50 °C; Mn2+
Method in brief: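 Enzyme expressed from pET28a(+) in E. coli BL21(DE3) (0.5 mM IPTG, 16 °C, 20 h), purified on Ni-NTA then Resource Q. Standard assay: 20 mM Tris–HCl pH 8.0, 1 μM Mn2+, 0.5 μM enzyme, 50 °C, 10 min; stopped by boiling 5 min; sugars by HPLC-ELSD. Kinetics used four ketose substrates, with Michaelis–Menten non-linear fit; three repeats, mean ± S.D.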

[2] = biological target: T1, sDTE (Sinorhizobium sp. D-tagatose 3-epimerase) (Sinorhizobium sp., UniProt Z9YNK1L8X5, M9A); assay: D-sorbose formation by HPLC, relative activity; conditions: […] g/L D-tagatose, […] Mn2+, […] enzyme, pH […] °C, […] min
T1 sequence (Z9YNK1L8X5 1-293 M9A): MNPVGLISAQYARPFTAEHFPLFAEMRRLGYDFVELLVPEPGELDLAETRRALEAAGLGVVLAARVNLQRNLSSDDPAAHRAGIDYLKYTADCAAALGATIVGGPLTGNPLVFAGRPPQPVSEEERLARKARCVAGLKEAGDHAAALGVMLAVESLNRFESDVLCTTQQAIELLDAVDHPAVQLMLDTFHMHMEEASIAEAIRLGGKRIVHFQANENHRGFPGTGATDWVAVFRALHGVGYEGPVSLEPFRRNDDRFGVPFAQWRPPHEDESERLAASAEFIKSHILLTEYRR

[3] = biological target: T2, sDTE (Sinorhizobium sp. D-tagatose 3-epimerase) (Sinorhizobium sp., UniProt Z9YNK1L8X5, R65G); assay: D-sorbose formation by HPLC, relative activity; conditions: […] g/L D-tagatose, […] Mn2+, […] enzyme, pH […] °C, […] min
T2 sequence (Z9YNK1L8X5 1-293 R65G): T1 sequence (Z9YNK1L8X5 1-293 M9A) with A9M, R65G

SMILES	Km [1] [mM]	D-sorbose formation by HPLC, relative activity [2]	D-sorbose formation by HPLC, relative activity [3]
OCC1(O)OC[C@@H](O)[C@@H](O)[C@@H]1O (stereo partly drawn) [D-Fructose]	54.7 ± 1.3		
O=C(CO)[C@H](O)[C@H](O)[C@H](O)CO [D-Allulose]	39.8 ± 1.7		
OCC1(O)OC[C@@H](O)[C@H](O)[C@@H]1O (stereo partly drawn) [D-Tagatose]	26 ± 1.2	the mutation of R65G and M9A abolished the catalytic activity toward D-tagatose	the mutation of R65G and M9A abolished the catalytic activity toward D-tagatose
OCC1(O)OC[C@@H](O)[C@H](O)[C@H]1O (stereo partly drawn) [D-Sorbose]	83 ± 4.3		

Reference: article PMC9059984 (RSC Advances, 2019)
